# Assay results reported in ChEMBL document CHEMBL2203272, “New fluorescent bile acids: synthesis, chemical characterization, and disastereoselective uptake by Caco-2 cells of 3-deoxy 3-NBD-amino deoxycholic and ursodeoxycholic acid” (Bioorg Med Chem, 2012).
# How the values were obtained:
# [1] = test system: Caco-2; assay: Cytotoxicity against human Caco2 cells assessed as cell viability at 1 to 100 uM up to 100 mins by MTT assay; assay type: cell-based; conditions: caco-2, 100 min
# How it was run: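 Caco-2 monolayers exposed to 1–100 μM for up to 100 min; viability by MTT assay.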
# [2] = test system: Huh-7; assay: Cytotoxicity against human HuH7 cells assessed as cell viability at 1 to 100 uM up to 24 hrs by MTT assay; assay type: cell-based; conditions: huh-7, 24 h
# How it was run: (§1)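 HUH-7 and SKGT-4 cells exposed up to 100 μM for up to 24 h; viability by MTT assay.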
# [3] = test system: Caco-2; assay: Cellular uptake in human Caco2 cells at 10 uM at 4 degC by fluorescence assay; assay type: ADME, cell-based; conditions: caco-2, 10 µM, TDE = time-dependent effect
# How it was run: (§2)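 21-d polarised Caco-2 monolayers incubated with 10 μM in KRB (pH 7.4, 0.1% DMSO) at 37°C or 4°C. Sampled at 5, 10, 15, 30, 45, 60 and 90 min. Cells washed twice with ice-cold KRB and lysed in 1% Triton X-100. Lysate fluorescence read at ex 485/em 520 nm and normalised to BCA protein; mean ± SD, n = 3.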
# [4] = Cytotoxicity against human SKGT4 cells assessed as cell viability at 1 to 100 uM up to 24 hrs by MTT assay; assay type: cell-based; conditions: skgt4, 24 h; how it was run: as §1
# [5] = test system: Caco-2; assay: Cellular uptake in human Caco2 cells at 10 uM at 37 degC by fluorescence assay; assay type: ADME, cell-based; conditions: caco-2, 10 µM, TDE = time-dependent effect; how it was run: as §2
# [6] = Stability of the compound in MeCN/phosphate buffer assessed as compound remaining at pH 7.4 measured for 24 hrs by HPLC analysis; assay type: physicochemical; conditions: pH 7.4, 24 h
# How it was run: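 Solution at 0.01 mg/ml (stock) in 2% MeCN/phosphate buffer pH 7.4, held at 37°C for 24 h and injected hourly. Analysed by C18 reversed-phase HPLC with MeCN/pH 2.5 phosphate buffer gradient, 1.0 ml/min, column 37°C, detection 346 nm; remaining compound followed by peak area.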
# [7] = Cellular uptake in human Caco2 cells assessed as uptake rate at 1 to 100 uM at 4 to 37 degC after 20 mins by Eadie-Hofstee plot method; assay type: ADME, cell-based; conditions: Caco-2 cells
# How it was run: (§3)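 Caco-2 monolayers grown 21 d, exposed to 1–100 μM in bicarbonated Krebs-Ringer buffer (HEPES, pH 7.4, 0.1% DMSO) for 20 min at 37°C and 4°C. Washed twice with ice-cold KRB, lysed in 1% Triton X-100, fluorescence read at ex 485/em 520 nm and normalised to BCA protein. Active uptake = 37°C minus 4°C. Km/Vmax from Michaelis-Menten non-linear least squares fit, Eadie-Hofstee plot; n = 3.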
# [8] = test system: Caco-2; assay: Cellular uptake in human Caco2 cells assessed as uptake rate measured per mg of protein at 1 to 100 uM at 4 to 37 degC after 20 mins by Eadie-Hofstee plot method; assay type: ADME, cell-based; conditions: caco-2, 20 min; how it was run: as §3
# [9] = test system: Caco-2; assay: Cellular uptake in human Caco2 cells at 4 to 37 degC after 20 mins by fluorescence assay; assay type: ADME, cell-based; conditions: caco-2, 20 min
# How it was run: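 Uptake into 21-d Caco-2 monolayers over 20 min at 37°C and 4°C, in KRB pH 7.4 with 0.1% DMSO. Monolayers washed with ice-cold KRB and solubilised in 1% Triton X-100. Fluorescence read at ex 485/em 520 nm with BCA protein normalisation. Active part taken as the 37°C minus 4°C difference; n = 3.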
# [10] = test system: Caco-2; assay: Cellular uptake in human Caco2 cells at 10 uM at 4 to 37 degC after 90 mins by fluorescence assay; assay type: ADME, cell-based; conditions: caco-2, 1.5 h
# How it was run: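 Caco-2 grown 21 d on 24-well plates as polarised monolayers; compound at 10 μM in bicarbonated Krebs-Ringer buffer (HEPES, pH 7.4) with 0.1% DMSO, at 37°C or 4°C, sampled 5–90 min. Washed twice with ice-cold KRB, lysed in 1% Triton X-100, lysate fluorescence read at ex 485/em 520 nm, normalised to BCA protein. Active uptake = 37°C minus 4°C; mean ± SD, n = 3.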
SMILES,Activity [1],Activity [2],Drug uptake [3],Activity [4],Drug uptake [5],Stability [6],"Km at 20 min, up to 100 µM [7] [µM]",Vmax [8] [nmol/min/mg],Drug uptake [9],Drug uptake [10]
C[C@H](CCC(=O)O)[C@H]1CC[C@H]2[C@@H]3[C@@H](O)C[C@@H]4C[C@@H](Nc5ccc([N+](=O)[O-])c6nonc56)CC[C@]4(C)[C@H]3CC[C@]12C,Non-toxic,Non-toxic,tde,Non-toxic,tde,Stable,–,–,–,–
C[C@H](CCC(=O)O)[C@H]1CC[C@H]2[C@@H]3CC[C@@H]4C[C@H](Nc5ccc([N+](=O)[O-])c6nonc56)CC[C@]4(C)[C@H]3C[C@H](O)[C@]12C,Non-toxic,Non-toxic,tde,Non-toxic,tde,–,28.2,1.8,Dose-dependent effect,–
O=[N+]([O-])c1ccc(NC2CCCCC2)c2nonc12,–,–,–,–,–,–,–,–,Dose-dependent effect,Active
